T cruzi inh: blocks replication of Trypanosoma cruzi. T. cruzi beta-gal in NIH3T3, luminescence, 90 h. inhibition, % (concentration not given with the values). 300,000 compounds, 1.4% hits;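 active = mean inhibition across valid replicates above about 55%, limit read from the data; inconclusive = mean below that limit but half or more replicates reach it; inactive = mean below it, under half of replicates reach it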;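 note: signal also drops with host cell toxicity which is not excluded here; higher percent means less beta-gal luminescence so fewer parasites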
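assay system = mouse NIH/3T3 fibroblasts infected with β-gal-expressing T. cruzi Tulahuen C4 | input = 5,000 NIH/3T3 host cells per well | buffer or medium = DMEM plus 2% FBS | timing = 3 h host attachment, then at least 90 h co-culture | measured by = GalScreen luminescence, 60 min | evaluation = luminescence reflecting intracellular parasite burden, expressed as percent inhibition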
A1 inh: inhibitors of the anti-apoptotic protein A1, read as caspase activation | 330,000 compounds, 0.066% hits | MEF A1-2A-BIM cells, Caspase-Glo 3/7 luminescence, 3 h; percent of clofoctol response, vehicle zero | caspase activation, % (test concentration not listed);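 active = over half of replicate activation scores above 10%, or exactly half above 10 with the replicate mean above 10; inconclusive = replicate mean below 10 yet half the replicates above 10; inactive = over half of replicates below 10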
KLF5 inhibitor: inhibitors of KLF5 expression; DLD-1 KLF5 promoter-luciferase reporter, luminescence; inhibition, % at 5 µM; 290,000 compounds, 0.23% hits;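 active = inhibition above a per-plate limit of that plate's mean compound inhibition plus 3 SD, cut at about 60% in these data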;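 note: higher means less KLF5 promoter-driven luciferase light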
Beta apoptosis: beta cell apoptosis inhibition | 300,000 compounds, 0.8% hits | INS-1E cytokine-induced death, ATP luminescence, 48 h; percent of positive-control rescue, neutral wells zero | protection from apoptosis, % (test concentration not listed);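 active = Every replicate reaches about 75%, or at least half do and their mean reaches it too, limit read from the data; inconclusive = At least half of replicates reach the limit but their mean does not; inactive = Under half of replicates reach the limit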;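 note: higher means more ATP so stronger rescue from cytokine killing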
HIF activator: HIF pathway transcriptional activation; U2OS HRE-luciferase reporter, luminescence; normalized: DMSO 0%, desferrioxamine 100%; activation, % at 7.5 µM (by protocol); 300,000 compounds, 0.32% hits;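 active = mean activation of at least 10% of the iron chelator positive control signal, with at least half of replicates also reaching 10%; inconclusive = mean and replicate majority disagree about reaching 10%; inactive = mean and most replicates under 10%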
Hits are given with their value; n = inactive; u = inconclusive; x = not tested or not shown. Most compounds without a hit are left out; they make up all but 2.3% or so of the library.

SMILES | T cruzi inh | A1 inh | KLF5 inhibitor | Beta apoptosis | HIF activator
CCCC(=O)NC(c1ccccc1)c1ccc2cccnc2c1O (stereo unspecified) | 57.7 | n | 88.6 | 99.0 | 50.7
COc1ccc(C(=O)Nc2cccc3c2CCCC3)cc1OC | n | n | n | n | n
Cc1c(C(O)CN2CCN(Cc3ccc4c(c3)OCO4)CC2)c2ccccc2n1C (stereo unspecified) | 67 | n | n | n | n
Cc1c(C(=O)Nc2ccc(Cl)cc2)c2ccccn2c1C(=O)c1ccc(F)cc1 | n | n | n | n | n
Cc1ccc(S(=O)(=O)N2CCC[C@H]2C(=O)OCC(=O)Nc2ccc3c(c2)OCO3)cc1 | x | n | x | n | x
Cc1nc2c3cc(F)ccc3n(Cc3ccccc3)c2s1 | n | n | n | 100 | n
O=C(Cc1ccccc1[N+](=O)[O-])NCCCc1ccccc1 | n | n | n | x | n
O=C(CSc1nnc(-c2ccncc2)o1)Nc1ccc(F)c(F)c1 | x | 21 | x | n | x
CCOc1ccccc1CN1CCN(Cc2ccc(C)o2)C(CCO)C1 (stereo unspecified) | n | n | n | n | n
CS(=O)(=O)c1ccc(C(=O)OCc2nnc(-c3ccccc3)o2)cc1[N+](=O)[O-] | 76 | x | n | x | n
Brc1ccc(-c2ccc(/C=N/Nc3nc4ccccc4[nH]3)o2)cc1 | 62 | n | n | n | n
COc1ccc(/C=C/C(=O)NC(=S)NNC(=O)c2cnccn2)cc1 | 65 | n | n | 76 | n
O=C(C[C@H]1C/C=C\CC[C@H](Cc2ccc(F)cc2)C(=O)OC[C@H]2CCCN2C1=O)N[C@@H](CO)Cc1ccccc1 | x | n | x | n | x
CC(C)(C)c1ccc(C(=O)OCC(=O)N2CCC(c3ccccc3)=N2)cc1 | x | n | x | n | x
O=C(Nc1ccccc1Br)c1cc[n+]([O-])cc1 | n | n | n | n | n
Cc1sc(NC(=O)c2ccco2)c(C(c2ccccc2)N2CCC(C)CC2)c1C (stereo unspecified) | 72 | n | n | n | n
O=C(Nc1ccccc1)c1ccc(N2CCN(c3ccccc3)CC2)c(S(=O)(=O)N2CCOCC2)c1 | 56 | n | n | n | n
COc1cc2nc(N(CCCN(C)C)C(=O)c3ccc(S(=O)(=O)N4CCc5ccccc54)cc3)sc2cc1OC | 54.5 | n | x | x | n
N#Cc1cc(O)c(-n2nnc3ccccc32)cc1C#N | n | n | n | x | n
CCCc1cc(=O)n2nc(N3CCC(C(=O)Nc4cccc(C(C)=O)c4)CC3)sc2n1 | n | n | n | n | n
C(=C1/CCCC2=C1Nc1ncnn1C2c1ccccc1)/c1ccccc1 (stereo unspecified) | 74 | n | n | n | n
CN1CCCc2cc(C=O)ccc21 | n | n | n | n | n
COc1ccc(-n2nc(C(=O)NCC(=O)N3CCC(C)CC3)c3ccccc3c2=O)cc1Cl | n | n | n | n | n
CCN(CC(=O)Nc1cccc(S(=O)(=O)N(C)c2ccccc2)c1)Cc1cccs1 | x | n | x | n | x
COc1ccc(-c2nc(C#N)c(NCc3ccc(F)cc3)o2)cc1OC | n | n | n | n | n
SMILES | T cruzi inh | A1 inh | KLF5 inhibitor | Beta apoptosis | HIF activator
Cc1nc(N/C(N)=N/S(=O)(=O)c2ccc([N+](=O)[O-])cc2)nc2ccccc12 | 56 | n | n | n | n
O=C(CCC1CCCN(Cc2cccc3c2OCO3)C1)NCc1ccc(F)c(F)c1 (stereo unspecified) | 62 | n | n | n | n
O=C(COc1ccccc1)N1CCN(C(=O)c2ccccc2F)CC1 | n | n | n | n | n
COc1ccc(C(=O)NCCCCNC(=O)c2ccc(OC)c(OC)c2)cc1OC | n | n | n | n | n
Cc1ccc(Cn2c(=N)n(CC(=O)c3ccccc3)c3ccccc32)cc1 | n | n | n | 98 | n
CC(C)(C)N1CC23CCC(C[C@@H]2C1=O)O3 (stereo partly specified) | n | u | x | n | n
O=C(CCC1CCCN(Cc2ccc3c(c2)OCCO3)C1)NCc1ccc(F)c(F)c1 (stereo unspecified) | 62 | n | n | n | n
COc1ccc(CN2CCN(Cc3cc4ccccc4o3)CC2CCO)cc1C (stereo unspecified) | 55 | n | n | x | n
COc1cc(F)ccc1S(=O)(=O)N1CCN(c2ccccc2)CC1 | n | n | n | x | n
O=C1C(Cc2ccccc2)Nc2ncnc(N3CCN(c4ccccc4)CC3)c2N1Cc1ccc(Br)cc1 (stereo unspecified) | x | n | x | n | x
CC(=O)Nc1cc([N+](=O)[O-])ccc1N1CCOCC1 | n | n | n | n | n
COc1ccc(CCN(C)C2CCCN(C(=O)CCC(F)(F)F)C2)cc1OC (stereo unspecified) | n | n | n | x | n
CCN(CC)CCNc1c2c(c(C#N)c3nc4ccccc4n13)CCCC2 | 63.4 | n | n | x | n

From PubChem
